Measured values as given in ChEMBL document CHEMBL1148594, “Novel 4-oxo-1,4-dihydroquinoline-3-carboxamide derivatives as new CB2 cannabinoid receptors agonists: synthesis, pharmacological properties and molecular modeling” (J Med Chem, 2006).

What was measured:
Cannabinoid receptor 2 [1] = molecular target: T1, Cannabinoid receptor 2 (Homo sapiens, UniProt P34972); experiment: Displacement of [3H]CP-55940 from human CB2 receptor at 10 uM
Outline: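 Single-concentration screen at 10 µM on CHO-hCB2 membranes (40 µg) against 1 nM [3H]-CP-55,940, 1 h at 30 °C, pH 7.4 Tris/MgCl2/EDTA/0.5% BSA. HU-210 10 µM defines nonspecific binding. Filtered, counted, reported as percent specific radioligand displacement. At least four experiments in duplicate, mean ± SEM.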

Cannabinoid receptor 1 [2] = molecular target: T2, Cannabinoid receptor 1 (Homo sapiens, UniProt P21554); experiment: Displacement of [3H]SR-141716A from human CB1 receptor at 10 uM
T2 sequence (P21554 whole entry): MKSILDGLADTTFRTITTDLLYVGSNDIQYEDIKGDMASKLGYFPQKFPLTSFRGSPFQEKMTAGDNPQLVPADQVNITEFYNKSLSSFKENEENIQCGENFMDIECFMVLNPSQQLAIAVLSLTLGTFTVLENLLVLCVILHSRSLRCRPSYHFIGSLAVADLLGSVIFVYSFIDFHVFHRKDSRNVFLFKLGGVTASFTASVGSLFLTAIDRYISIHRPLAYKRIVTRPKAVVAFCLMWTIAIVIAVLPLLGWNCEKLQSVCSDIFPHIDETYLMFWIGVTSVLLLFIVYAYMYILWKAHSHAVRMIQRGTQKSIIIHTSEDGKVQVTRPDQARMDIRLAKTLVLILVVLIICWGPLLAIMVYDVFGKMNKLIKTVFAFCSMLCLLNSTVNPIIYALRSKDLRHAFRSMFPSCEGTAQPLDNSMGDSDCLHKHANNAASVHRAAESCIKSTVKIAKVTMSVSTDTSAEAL
Outline: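 Single-concentration screen at 10 µM on membranes of CHO cells stably expressing human CB1 (40 µg) against 1 nM [3H]-SR-141716A, 1 h at 30 °C, pH 7.4 Tris/MgCl2/EDTA/0.5% BSA. HU-210 10 µM for nonspecific binding. Reported as percent displacement. At least four experiments in duplicate.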

[3] = molecular target: Cannabinoid receptor (Homo sapiens) (UniProt P34972+P21554); experiment: Selectivity ratio of human CB2 receptor versus human CB1 receptor in human; format: protein assay
Sequence of Cannabinoid receptor (Homo sapiens) (P21554 whole entry, looked up): as the sequence (P21554 whole entry) above
Sequence of Cannabinoid receptor (Homo sapiens) (P34972 whole entry, looked up): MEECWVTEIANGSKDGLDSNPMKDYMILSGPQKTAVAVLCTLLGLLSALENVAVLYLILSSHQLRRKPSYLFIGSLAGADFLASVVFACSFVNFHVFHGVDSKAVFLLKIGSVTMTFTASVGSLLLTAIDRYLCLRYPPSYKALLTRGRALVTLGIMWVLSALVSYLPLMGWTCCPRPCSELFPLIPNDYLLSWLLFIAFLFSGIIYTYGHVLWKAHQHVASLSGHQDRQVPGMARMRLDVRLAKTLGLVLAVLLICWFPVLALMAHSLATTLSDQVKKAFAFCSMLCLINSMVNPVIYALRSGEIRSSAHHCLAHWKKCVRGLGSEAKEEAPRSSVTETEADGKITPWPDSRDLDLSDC
Outline: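 Ratio of Ki values from [3H]-SR-141716A (hCB1) and [3H]-CP-55,940 (hCB2) competition binding on CHO cell membranes. Ki from IC50 by Cheng-Prusoff, given only when Ki was obtained at both receptors.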

Cannabinoid receptor 2 [4] = molecular target: T1, Cannabinoid receptor 2; experiment: Displacement of [3H]CP-55940 from human CB2 receptor
Cannabinoid receptor 1 [5] = molecular target: T2, Cannabinoid receptor 1
Cannabinoid receptor 2 [6] = molecular target: T1, Cannabinoid receptor 2; experiment: Effect on human CB2 receptor stimulation by [35S]GTP-gamma-S binding at 10 uM (basal value set at 100%); format: functional
Outline: (§1)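 CHO-hCB2 membranes (40 µg) at 30 °C for 1 h in pH 7.4 Tris/MgCl2/EDTA/100 mM NaCl/0.1% BSA with 20 µM GDP. Started by 0.05 nM [35S]-GTPγS (final). Nonspecific binding with 100 µM Gpp(NH)p. Stopped with ice-cold buffer, filtered on GF/B, counted. EC50 by nonlinear regression. Single-point tests at 10 µM, three experiments in duplicate, one-way ANOVA with Dunnett test.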

Cannabinoid receptor 2 [7] = molecular target: T1, Cannabinoid receptor 2; experiment: Effect on [35S]GTP-gamma-S binding to human CB2 receptor; format: functional; outline: as §1

T1 sequence (P34972 whole entry): as the sequence (P34972 whole entry, looked up) above

CCCCCCn1cc(C(=O)NCc2ccccc2)c(=O)c2ccccc21
Activity (Cannabinoid receptor 2 [1]): 54.6% | Activity (Cannabinoid receptor 1 [2]): 37.4%

CCCCCn1cc(C(=O)Nc2cccc3ccccc23)c(=O)c2ccccc21
Selectivity ratio [3]: 11 | Ki (Cannabinoid receptor 2 [4]): 371 nM | Ki (Cannabinoid receptor 1 [5]): 4080 nM | Activity (Cannabinoid receptor 2 [6]): 124% | Activity (Cannabinoid receptor 2 [1]): 90.6% | Activity (Cannabinoid receptor 1 [2]): 65.9%

CCCCn1cc(C(=O)Nc2ccc(OC)cc2)c(=O)c2ccccc21
Activity (Cannabinoid receptor 2 [1]): 50.5% | Activity (Cannabinoid receptor 1 [2]): < 20%

CCCCCn1cc(C(=O)N[C@@H](C)c2ccc3ccccc3c2)c(=O)c2ccccc21
Ki (Cannabinoid receptor 2 [4]): > 5000 nM

CC12CC3CC(C)(C1)CC(NC(=O)c1cn(Cc4ccccc4)c4ccccc4c1=O)(C3)C2
Ki (Cannabinoid receptor 2 [4]): 664 nM | Activity (Cannabinoid receptor 2 [6]): 121% | Activity (Cannabinoid receptor 2 [1]): 86.3% | Activity (Cannabinoid receptor 1 [2]): 32.5%

CCCCCn1cc(C(=O)N[C@H](C)c2ccccc2)c(=O)c2ccccc21
Selectivity ratio [3]: 31 | Ki (Cannabinoid receptor 2 [4]): 37.1 nM | Ki (Cannabinoid receptor 1 [5]): 1150 nM | Activity (Cannabinoid receptor 2 [6]): 124% | EC50 (Cannabinoid receptor 2 [7]): 16.8 nM | Emax (Cannabinoid receptor 2 [7]): 129%

CCCCCn1cc(C(=O)Nc2ccc3ccccc3c2)c(=O)c2ccccc21
Activity (Cannabinoid receptor 2 [1]): 63.9% | Activity (Cannabinoid receptor 1 [2]): < 10%

Cc1c(C(=O)c2cccc3ccccc23)c2cccc3c2n1[C@H](CN1CCOCC1)CO3
Activity (Cannabinoid receptor 2 [6]): 128% | Emax (Cannabinoid receptor 2 [7]): 126%

CCCCCn1cc(C(=O)NC(C)c2ccccc2)c(=O)c2ccccc21 (racemic)
Ki (Cannabinoid receptor 2 [4]): 70.8 nM | Activity (Cannabinoid receptor 2 [6]): 130% | Activity (Cannabinoid receptor 2 [1]): 101% | Activity (Cannabinoid receptor 1 [2]): 68.3%

CCCCCCn1cc(C(=O)Nc2cccc3ccccc23)c(=O)c2ccccc21
Ki (Cannabinoid receptor 2 [4]): 844 nM | Activity (Cannabinoid receptor 2 [6]): 124% | Activity (Cannabinoid receptor 2 [1]): 80% | Activity (Cannabinoid receptor 1 [2]): 53.3%

CCCC(C)(C)c1ccc2c(c1)OC(C)(C)[C@@H]1CC=C(C)C[C@@H]21
Ki (Cannabinoid receptor 2 [4]): 20.3 nM | Activity (Cannabinoid receptor 2 [6]): 148% | EC50 (Cannabinoid receptor 2 [7]): 146 nM | Emax (Cannabinoid receptor 2 [7]): 149%

Cc1ccc(Cn2nc(C(=O)NC3C4(C)CCC(C4)C3(C)C)cc2-c2ccc(Cl)c(C)c2)cc1 (stereo not given)
Activity (Cannabinoid receptor 2 [6]): 21.6% | Emax (Cannabinoid receptor 2 [7]): 21.6%

CCCCCn1cc(C(=O)Nc2ccc(-c3ccccc3)cc2)c(=O)c2ccccc21
Activity (Cannabinoid receptor 2 [1]): < 20% | Activity (Cannabinoid receptor 1 [2]): < 20%

CCCCCn1cc(C(=O)Nc2ccc(C#N)cc2)c(=O)c2ccccc21
Ki (Cannabinoid receptor 2 [4]): 772 nM | Activity (Cannabinoid receptor 2 [6]): 133% | Activity (Cannabinoid receptor 2 [1]): 79.4% | Activity (Cannabinoid receptor 1 [2]): 49.6%

CCCCCn1cc(C(=O)N[C@@H](C)c2ccccc2)c(=O)c2ccccc21
Ki (Cannabinoid receptor 2 [4]): 784 nM

CCCCn1cc(C(=O)NCc2ccccc2)c(=O)c2ccccc21
Activity (Cannabinoid receptor 2 [1]): 44.9% | Activity (Cannabinoid receptor 1 [2]): 33.6%

CCCCCn1cc(C(=O)N[C@@H](C)c2cccc3ccccc23)c(=O)c2ccccc21
Ki (Cannabinoid receptor 2 [4]): > 1000 nM

CCCCCn1cc(C(=O)NC(C)c2ccc3ccccc3c2)c(=O)c2ccccc21 (racemic)
Ki (Cannabinoid receptor 2 [4]): > 1000 nM | Activity (Cannabinoid receptor 2 [6]): 122% | Activity (Cannabinoid receptor 2 [1]): 82.9% | Activity (Cannabinoid receptor 1 [2]): < 10%

CCCCCn1cc(C(=O)N[C@H](C)c2cccc3ccccc23)c(=O)c2ccccc21
Ki (Cannabinoid receptor 2 [4]): 125 nM | Activity (Cannabinoid receptor 2 [6]): 119%

CCCCCn1cc(C(=O)NC23CC4CC(CC(C4)C2)C3)c(=O)c2ccccc21
Ki (Cannabinoid receptor 2 [4]): 16.4 nM | Activity (Cannabinoid receptor 2 [6]): 126% | Activity (Cannabinoid receptor 2 [1]): 104% | Activity (Cannabinoid receptor 1 [2]): 59%

CCCCCn1cc(C(=O)NCCc2ccccc2)c(=O)c2ccccc21
Ki (Cannabinoid receptor 2 [4]): 201 nM | Activity (Cannabinoid receptor 2 [6]): 136% | Activity (Cannabinoid receptor 2 [1]): 98.2% | Activity (Cannabinoid receptor 1 [2]): 64.8%

CCCCn1cc(C(=O)Nc2cccc3ccccc23)c(=O)c2ccccc21
Ki (Cannabinoid receptor 2 [4]): 455 nM | Activity (Cannabinoid receptor 2 [6]): 132% | Activity (Cannabinoid receptor 2 [1]): 85.4% | Activity (Cannabinoid receptor 1 [2]): 45.3%

CCCCCn1cc(C(=O)Nc2ccc(OC)cc2)c(=O)c2ccccc21
Activity (Cannabinoid receptor 2 [1]): 60.1% | Activity (Cannabinoid receptor 1 [2]): < 20%

CCCCCn1cc(C(=O)Nc2ccc(Cl)c(Cl)c2)c(=O)c2ccccc21
Ki (Cannabinoid receptor 2 [4]): > 1000 nM | Activity (Cannabinoid receptor 2 [6]): 116% | Activity (Cannabinoid receptor 2 [1]): 68.1% | Activity (Cannabinoid receptor 1 [2]): < 10%

CCCCCn1cc(C(=O)NCCc2ccc3c(c2)OCO3)c(=O)c2ccccc21
Ki (Cannabinoid receptor 2 [4]): 426 nM | Activity (Cannabinoid receptor 2 [6]): 136% | Activity (Cannabinoid receptor 2 [1]): 88.7% | Activity (Cannabinoid receptor 1 [2]): 43.6%

CCCCCn1cc(C(=O)O)c(=O)c2ccccc21
Activity (Cannabinoid receptor 2 [1]): < 15% | Activity (Cannabinoid receptor 1 [2]): < 20%

CCCCCn1cc(C(=O)NC2CCCc3ccccc32)c(=O)c2ccccc21 (racemic)
Selectivity ratio [3]: 17 | Ki (Cannabinoid receptor 2 [4]): 60.2 nM | Ki (Cannabinoid receptor 1 [5]): 1050 nM | Activity (Cannabinoid receptor 2 [6]): 123% | Activity (Cannabinoid receptor 2 [1]): 96.5% | Activity (Cannabinoid receptor 1 [2]): 79.7% | EC50 (Cannabinoid receptor 2 [7]): 157 nM | Emax (Cannabinoid receptor 2 [7]): 124%

CCCCCn1cc(C(=O)N2CCOCC2)c(=O)c2ccccc21
Activity (Cannabinoid receptor 2 [1]): 36.5% | Activity (Cannabinoid receptor 1 [2]): < 10%

CCCCCn1cc(C(=O)NCc2ccc(OC)cc2)c(=O)c2ccccc21
Activity (Cannabinoid receptor 2 [1]): 51.7% | Activity (Cannabinoid receptor 1 [2]): < 10%

CCCCCn1cc(C(=O)NC2C3CC4CC(C3)CC2C4)c(=O)c2ccccc21 (stereo not given)
Selectivity ratio [3]: 143 | Ki (Cannabinoid receptor 2 [4]): 13.4 nM | Ki (Cannabinoid receptor 1 [5]): 1920 nM | Activity (Cannabinoid receptor 2 [6]): 130% | Activity (Cannabinoid receptor 2 [1]): 104% | Activity (Cannabinoid receptor 1 [2]): 37.8% | EC50 (Cannabinoid receptor 2 [7]): 24.8 nM | Emax (Cannabinoid receptor 2 [7]): 126%

CCCCCn1cc(C(=O)NCCCc2ccccc2)c(=O)c2ccccc21
Ki (Cannabinoid receptor 2 [4]): > 1000 nM | Activity (Cannabinoid receptor 2 [6]): 134% | Activity (Cannabinoid receptor 2 [1]): 85.5% | Activity (Cannabinoid receptor 1 [2]): 32.8%

CCCCCn1cc(C(=O)NC(C)c2cccc3ccccc23)c(=O)c2ccccc21 (racemic)
Ki (Cannabinoid receptor 2 [4]): 174 nM | Activity (Cannabinoid receptor 2 [6]): 117% | Activity (Cannabinoid receptor 2 [1]): 98.9% | Activity (Cannabinoid receptor 1 [2]): 35.5%

CCCCCn1cc(C(=O)N[C@H](C)c2ccc3ccccc3c2)c(=O)c2ccccc21
Ki (Cannabinoid receptor 2 [4]): 584 nM | Activity (Cannabinoid receptor 2 [6]): 122%

CCCCCCC(C)(C)c1cc(O)c2c(c1)OC(C)(C)[C@@H]1CC=C(CO)C[C@@H]21
Activity (Cannabinoid receptor 2 [6]): 135% | Emax (Cannabinoid receptor 2 [7]): 135%

CCCCCCn1cc(C(=O)Nc2ccc(OC)cc2)c(=O)c2ccccc21
Activity (Cannabinoid receptor 2 [1]): 28.2% | Activity (Cannabinoid receptor 1 [2]): < 10%

CCCCCn1cc(C(=O)NCc2ccccc2)c(=O)c2ccccc21
Ki (Cannabinoid receptor 2 [4]): > 1000 nM | Activity (Cannabinoid receptor 2 [6]): 129% | Activity (Cannabinoid receptor 2 [1]): 66.7% | Activity (Cannabinoid receptor 1 [2]): 50.5%

CCCCCCC(C)(C)c1ccc([C@@H]2C[C@H](O)CC[C@H]2CCCO)c(O)c1
Activity (Cannabinoid receptor 2 [6]): 146% | Emax (Cannabinoid receptor 2 [7]): 146%

CCCCCn1cc(C(=O)NC23CC4CC(C)(CC(C)(C4)C2)C3)c(=O)c2ccccc21
Ki (Cannabinoid receptor 2 [4]): 15.8 nM | Activity (Cannabinoid receptor 2 [6]): 131% | Activity (Cannabinoid receptor 2 [1]): 95.6% | Activity (Cannabinoid receptor 1 [2]): 54.6% | EC50 (Cannabinoid receptor 2 [7]): 14.1 nM | Emax (Cannabinoid receptor 2 [7]): 124%
